Bioassay records as filed in PubChem BioAssay.
A selection: hits, their analogues and other compounds. The true share with any hit is near 3.5%.
RGS4 pot = potentiators or activators of RGS4; HEK293 M3R/inducible RGS4, carbachol calcium flux Fluo4; active compounds read low; B-score at 10 µM; hit rate 0.92% among 310,000;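 active = B-score of the integrated calcium signal more than 4 SD below the library mean, with starting fluorescence not abnormally high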;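 note: negative B-score means reduced calcium response which marks RGS4 activation or potentiation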
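test system = HEK293 cells with stable M3R and inducible RGS4 | schedule = recording 10 s baseline at 1 Hz, 100 s post-agonist | technique = Fluo4-AM (2 µM) calcium-flux fluorescence, kinetic read | measure = Agonist-evoked peak-minus-minimum fluorescence over baseline, integrated ratio, B score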
RGS4 inh = inhibitors of human RGS4. B-score at 10 µM. P49798. HEK293 M3R/RGS4 inducible, Fluo-4 calcium flux; active compounds read high; triggered by carbachol at its EC20. hit rate 0.45% among 310,000;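 active = B-score, a plate-corrected calcium signal, over three deviations above library mean, with baseline fluorescence within five deviations of library mean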;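 note: RGS4 expression induced by doxycycline in cells with stable M3 receptor; B-score is computed from the integrated fluorescence ratio over baseline after carbachol; higher B-score means a larger calcium signal and so more RGS4 inhibition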
Target sequence (P49798 whole entry, looked up): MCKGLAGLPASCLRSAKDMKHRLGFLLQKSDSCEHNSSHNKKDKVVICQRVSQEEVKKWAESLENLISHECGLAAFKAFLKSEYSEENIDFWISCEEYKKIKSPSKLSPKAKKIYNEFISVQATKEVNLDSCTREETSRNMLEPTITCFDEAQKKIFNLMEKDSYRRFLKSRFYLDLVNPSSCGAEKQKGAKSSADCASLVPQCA
MrgX1 ag = human MrgX1 receptor agonism, primary screen. hit rate 0.44% among 310,000. B-score at 10 µM. AID 588627. Q96LB2. MrgX1-HEK293 cells, Fluo-4 calcium fluorescence, agonist mode; active compounds read high;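 active = calcium response B-score plate-corrected fluorescence ratio at least 3 library SD, with starting fluorescence B-score inside 5 SD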
Target sequence (Q96LB2 whole entry, looked up): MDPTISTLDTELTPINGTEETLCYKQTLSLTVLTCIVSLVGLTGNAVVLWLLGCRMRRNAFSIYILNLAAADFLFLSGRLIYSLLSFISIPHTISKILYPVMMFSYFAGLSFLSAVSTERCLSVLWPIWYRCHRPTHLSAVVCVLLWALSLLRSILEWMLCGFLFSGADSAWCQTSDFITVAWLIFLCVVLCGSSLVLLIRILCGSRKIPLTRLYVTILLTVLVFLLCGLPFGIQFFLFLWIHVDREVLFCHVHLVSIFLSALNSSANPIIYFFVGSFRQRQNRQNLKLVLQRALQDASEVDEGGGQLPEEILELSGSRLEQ
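Material: MrgX1-expressing HEK293 cells; input: 15,000 cells per well; doses: test compound given as first of three sequential additions; schedule: overnight plating before 1 h dye loading; technique: Fluo-4 NW calcium-flux fluorescence, kinetic read; evaluation: baseline-normalised fluorescence change ratio, B-scored; control set: plate-wise positive and negative controls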
MrgX1 antagonist = human MrgX1 receptor antagonism, primary screen | Q96LB2 | MRGX1-HEK293 calcium flux, Fluo-4, BAM8-22 antagonism; active compounds read low | B-score at 10 µM | hit rate 1.3% among 310,000;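 active = calcium-response B-score plate-corrected more than 3 library SD below zero, starting fluorescence within 5 deviations, no agonist response on first addition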;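 note: peak minus trough fluorescence over baseline after final BAM8-22 challenge near maximal dose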
MrgX1 PAM = human MrgX1 positive allosteric modulation, primary screen | Q96LB2 | MrgX1-HEK293, Fluo-4 calcium flux, FDSS; active compounds read high | B-score at 10 µM | hit rate 0.63% among 310,000;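 active = plate-corrected calcium response at least 3 library SD above typical, normal starting fluorescence, not activating the receptor alone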;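 note: compound read alongside a low EC10 to EC30 dose of BAM8-22 agonist; peak minus trough fluorescence over baseline measured at the second addition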
MrgX1 ant reconf = confirmation of human MrgX1 receptor antagonists; shares compounds with MrgX1 antagonist; MrgX1-HEK293, BAM8-22 calcium flux, Fluo-4; active compounds read low; remaining BAM8-22 calcium response % of control (active compounds read low), % at 10 µM; hit rate 19% among 2,300;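 active = remaining agonist calcium response no higher than 100% minus 3 SD of agonist-only control wells, with starting fluorescence near control levels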;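 note: agonist BAM8-22 given at a near maximal EC90 to ECmax level; peak minus minimum fluorescence divided by baseline after agonist addition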
HEK293 Ca flux = counter-screen for MrgX1 antagonists: effect in parental HEK293 cells. Fluo-4 calcium fluorescence, FDSS. fluorescence ratio F(max-min)/F0 at 10 µM. hit rate 2% among 4,000. shares compounds with MrgX1 antagonist;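 active = duplicate-averaged calcium fluorescence ratio at least three times the standard deviation of buffer wells, a nonspecific response in parental cells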
HEK293 Ca counter = activity in parental HEK293 cells without MrgX1 | AID 624114 | hit rate 0.4% among 4,000 | parental HEK293 calcium flux, Fluo-4 fluorescence ratio; active compounds read high | shares compounds with MrgX1 antagonist | fluorescence ratio F(max-min)/F0 at 10 µM;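 active = calcium fluorescence ratio, averaged over duplicates, at least 3 SD of the buffer-well ratio, meaning a nonspecific response in receptor-free cells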;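 note: untransfected parental HEK293 lacking MrgX1 used as counterscreen for MrgX1 allosteric activators; fluorescence change taken during the second addition on a kinetic imager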
HEK293 Ca cntr2 = activity in parental HEK293 cells lacking MrgX1 receptor; fluorescence ratio F(max-min)/F0 at 10 µM; shares compounds with MrgX1 antagonist; hit rate 8.7% among 4,000; Fluo-4 calcium fluorescence (FDSS); active compounds read high; AID 624115;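 active = calcium fluorescence ratio at least three times the spread of buffer wells, meaning a non-specific response in parental cells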
Each line names hits and unclear results; the compound was inactive in the other large screens (follow-up assays come after a bar, where shown).

CCOc1ccc2ccccc2c1CNCCc1ccc(S(N)(=O)=O)cc1	MrgX1 antagonist -4.78 | MrgX1 ant reconf 54.5% | HEK293 Ca flux inactive | HEK293 Ca counter inactive | HEK293 Ca cntr2 inactive
CC(=O)Nc1ccc(S(=O)(=O)Nc2cc(C)c(-n3nc4ccccc4n3)cc2O)cc1	MrgX1 antagonist -5.2 | MrgX1 ant reconf inactive | HEK293 Ca flux inactive | HEK293 Ca counter inactive | HEK293 Ca cntr2 inactive
O=C(O)c1cccc(-n2cccc2/C=C2/SC(=O)N(CC(=O)N3CCCC3)C2=O)c1	none
O=C(CCS(=O)(=O)Cc1ccccc1)NC1CCCCC1	MrgX1 antagonist -4.9 | MrgX1 ant reconf inactive | HEK293 Ca flux inactive | HEK293 Ca counter inactive | HEK293 Ca cntr2 inactive
COc1ccc(N2CCN(C(=O)COC(=O)c3oc4ccc(OC)cc4c3C)CC2)cc1	none
O=C(CC1C(=O)NCCN1C(=O)c1ccccc1)Nc1cc(Cl)ccc1Cl (stereo not drawn)	none
CC(C)(C)C(=O)COC(=O)c1c2c(nc3ccccc13)CCC2	none
O=C1C(=O)N(Cc2cccnc2)C(c2ccccn2)/C1=C(/O)c1ccc(F)cc1 (stereo not drawn)	MrgX1 antagonist -5.13 | MrgX1 ant reconf inactive | HEK293 Ca flux inactive | HEK293 Ca counter inactive | HEK293 Ca cntr2 inactive
Cc1onc(-c2c(F)cccc2Cl)c1C(=O)Nc1nccs1	MrgX1 antagonist -4.62 | MrgX1 ant reconf inactive | HEK293 Ca flux inactive | HEK293 Ca counter inactive | HEK293 Ca cntr2 inactive
C[C@]12C(=O)N(c3ccc(C(F)(F)F)cc3)C(=O)N1[C@@H]1c3ccccc3OC[C@@H]1[C@H]2c1ccccc1	none
O=C(Nc1cc(C(F)(F)F)ccc1N1CCOCC1)c1ccco1	MrgX1 antagonist -4.5 | MrgX1 ant reconf inactive | HEK293 Ca flux inactive | HEK293 Ca counter inactive | HEK293 Ca cntr2 inactive
Cc1cc(SCC(=O)c2cccs2)nc2ccccc12	none
CC(=O)Cn1cnc2c(cnn2-c2ccc(C)c(C)c2)c1=O	none
CCOC(=O)C1CCCN(C(=O)CSCc2ccccc2)C1 (stereo not drawn)	MrgX1 antagonist -8.9 | MrgX1 ant reconf inactive | HEK293 Ca flux inactive | HEK293 Ca counter inactive | HEK293 Ca cntr2 inactive
Cc1noc2ncnc(Oc3cc(Cl)ccc3Cl)c12	none
Cc1cc(N2C(=O)CC(N3CCN(c4ccc(C(=O)c5cccs5)cc4)CC3)C2=O)no1 (stereo not drawn)	MrgX1 antagonist -5.04 | MrgX1 ant reconf inactive | HEK293 Ca flux inactive | HEK293 Ca counter inactive | HEK293 Ca cntr2 inactive
Cc1cc2c3nonc3ccc2n1-c1ccccc1	MrgX1 antagonist -5.2 | MrgX1 ant reconf 84% | HEK293 Ca flux inactive | HEK293 Ca counter inactive | HEK293 Ca cntr2 inactive
COc1ccc(COC(=O)CCS(=O)(=O)c2ccc(C)cc2)cc1F	none
Cn1nccc1C(=O)N1CCc2c([nH]c3ccccc23)C1c1ccc(F)cc1 (stereo not drawn)	MrgX1 antagonist -7.28 | MrgX1 ant reconf inactive | HEK293 Ca flux inactive | HEK293 Ca counter inactive | HEK293 Ca cntr2 inactive
COc1ccc(-c2cc(C(=O)N3CCCCC3)c3ccccc3n2)cc1OC	none
CCCCCOC(=O)Cc1c(O)c2ccccc2[nH]c1=O	MrgX1 antagonist -7.9 | MrgX1 ant reconf inactive | HEK293 Ca flux inactive | HEK293 Ca counter inactive | HEK293 Ca cntr2 inactive
O=C(CCSc1ccccc1)NCc1cccnc1	MrgX1 antagonist -5.5 | MrgX1 ant reconf 85% | HEK293 Ca flux inactive | HEK293 Ca counter inactive | HEK293 Ca cntr2 inactive
O=S1(=O)CC(O)C(Nc2ccccc2Cl)C1 (stereo not drawn)	MrgX1 antagonist -7.9 | MrgX1 ant reconf inactive | HEK293 Ca flux inactive | HEK293 Ca counter inactive | HEK293 Ca cntr2 inactive
O=C(NCc1ccco1)c1cc(-c2ccccc2)nc2ccccc12	MrgX1 antagonist -5.3 | MrgX1 ant reconf inactive | HEK293 Ca flux inactive | HEK293 Ca counter inactive | HEK293 Ca cntr2 inactive
CCc1ccc2nc(SCC(=O)Nc3nnc(C)s3)c(C)cc2c1	MrgX1 antagonist -6.22 | MrgX1 ant reconf 83.5% | HEK293 Ca flux inactive | HEK293 Ca counter inactive | HEK293 Ca cntr2 inactive
COC(OC)c1ccnc(-c2ccc(OC(=O)c3ccccc3)cc2)n1	MrgX1 antagonist -9.24 | MrgX1 ant reconf inactive | HEK293 Ca flux inactive | HEK293 Ca counter inactive | HEK293 Ca cntr2 inactive
Cc1cc(C)c2c(c1)NC(c1cc3c(cc1Br)OCO3)C1CC=CC21 (stereo not drawn)	none
CCCN(CCC)S(=O)(=O)c1ccc(C)cc1	none
O=C(CNS(=O)(=O)c1ccc([N+](=O)[O-])cc1)N/N=C/c1ccc(O)cc1O	MrgX1 antagonist -12.8 | MrgX1 ant reconf 40.5% | HEK293 Ca flux inactive | HEK293 Ca counter 63.1 | HEK293 Ca cntr2 inactive
CCOc1ccc(S(=O)(=O)N2CCCC(C(=O)Nc3cc(C)cc(C)c3)C2)cc1 (stereo not drawn)	none
Cc1cccc(C)c1OCc1cc(C(=O)N(C)CCc2ccccn2)no1	none
COc1cccc(C(=O)Nc2cc(NC(=O)c3cccs3)ccc2C)c1OC	none
CN(Cc1ccccc1)C(NC(=O)c1ccccc1)C(Cl)(Cl)Cl (stereo not drawn)	none
Cc1ccc(S(=O)(=O)Oc2ccc(/C=C3\C(=N)N4N=C(S(C)(=O)=O)SC4=NC3=O)cc2)cc1	none
COc1ccc(S(=O)(=O)NCC2CCCO2)cc1NC(=O)c1ccccc1F (stereo not drawn)	none
COc1ccc(C)cc1S(=O)(=O)N(CC(=O)N1CCCC1)c1ccccc1	MrgX1 antagonist -5.8 | MrgX1 ant reconf inactive | HEK293 Ca flux inactive | HEK293 Ca counter inactive | HEK293 Ca cntr2 inactive
O=C(CN1C(=O)C2C3c4ccccc4C(c4ccccc43)C2C1=O)N1CCOCC1 (stereo not drawn)	MrgX1 antagonist -5.18 | MrgX1 ant reconf inactive | HEK293 Ca flux inactive | HEK293 Ca counter inactive | HEK293 Ca cntr2 inactive
Cc1ccc(Cl)cc1NC(=O)c1cccc(OC(F)F)c1	MrgX1 antagonist -4.7 | MrgX1 ant reconf inactive | HEK293 Ca flux inactive | HEK293 Ca counter inactive | HEK293 Ca cntr2 inactive
CCOC(=O)C1CCCN(C(=O)CCc2ccccc2)C1 (stereo not drawn)	MrgX1 antagonist -6.09 | MrgX1 ant reconf inactive | HEK293 Ca flux inactive | HEK293 Ca counter inactive | HEK293 Ca cntr2 inactive
N#C/C(=C\c1ccc(-c2cccc([N+](=O)[O-])c2)o1)c1nnc(N2CCOCC2)n1-c1ccccc1	none
